Screening data from PubChem BioAssay.
Insulin prom act = activators of insulin promoter-driven GFP, primary screen, imaging, TRM-6 cells, eGFP reporter, cell count | plate-scaled: unstimulated 0, stimulated control 100 | activation, % at 2 µM | actives 0.81% (n = 130,000);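 active = activation at 2 µM above a set limit, confirmed on inspection of the cell images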;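 also: share of cells whose green reporter signal exceeds an intensity cutoff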
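Test system: human fetal islet-derived TRM-6 cells with tamoxifen-inducible insulin promoter–eGFP reporter; schedule: overnight tamoxifen, then two-day compound incubation at 37 °C; measured by: high-content imaging of fixed cells with Hoechst nuclear stain; evaluation: percent cells above green-intensity threshold, converted to percent activation versus plate controls; control set: stimulated and unstimulated wells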
An asterisk follows results filed as active. The entries come from a sample that favours hits as a whole.

SMILES | Insulin prom act
CCN(CC)C(=O)c1ccc(C)c(Br)c1 | 356.3
COc1ccc(C(=O)N2CCCC(c3ccccc3)C2)cc1 (stereo not drawn) | 136.4*
Cc1ccc(S(=O)(=O)N2CCN(C(=O)CN3CCOCC3)C2C(C)C)cc1 (stereo not drawn) | 500.0*
Cc1ccccc1CN1C(=O)CSc2ccc(C(=O)N3CCOCC3)cc21 | 7.7
COc1ccc(/C=N/NC(N)=S)cc1OC(=O)c1ccccc1 | 3.6
Cc1[nH]c2ccccc2c1/C=C/c1nc2ccccc2c(=O)n1CCO | 0.0
O=C(/C=C/c1ccc(Cl)cc1)N1CCN(c2ncccn2)CC1 | 4.3
Clc1ccc(-c2nnc(-c3ccccc3)o2)c(Cl)c1 | 115.4
CCOC(=O)C1CCCN(CCC(=O)Nc2ccc(C)cc2)C1 (stereo not drawn) | 527.6*
C=CCn1c(SCC(=O)c2ccc(OC)cc2)nnc1-c1cc2cccc(OC)c2o1 | -4.5
O=C(Nc1sc2c(c1C(=O)N1CCOCC1)CCCCC2)c1cccnc1 | -9.1
Cc1onc(-c2c(Cl)cccc2Cl)c1C(N)=S | 0.0
COc1ccc(OCC(=O)Nc2ccccc2O)cc1 | 6.9
CCOc1ccccc1CN1CCN(Cc2nc3c(s2)CCCC3)CC1CCO (stereo not drawn) | 6.7
CC(C)[C@H](NC(=O)c1ccccc1)C(=O)OCC(=O)N1CC2(C)CC1CC(C)(C)C2 (stereo partly drawn) | 6.9
CCOC(=O)N1CCC(NC(=O)C(NS(=O)(=O)c2ccc3c(c2)CCN3C(C)=O)C(C)C)CC1 (stereo not drawn) | 123.1
CCN(C(=S)NC(=O)c1ccccc1Br)C1CCCCC1 | -8.3
Cc1ccc(NC(=O)C(=O)NCCN2CCN(S(=O)(=O)c3ccccc3)CC2)cc1C | -6.7
COc1ccc(CSCC(=O)Nc2ccccc2SC)cc1 | 366.7*
CC(C(=O)OCC(=O)Nc1cccc(S(=O)(=O)N2CCOCC2)c1)N1C(=O)c2ccccc2C1=O (stereo not drawn) | -9.1
CCn1c(Cc2ccccc2)nnc1SCC(=O)Nc1ccc2c(c1)OCCO2 | 6.5
O=S(=O)(NCc1ccc2c(c1)OCO2)c1cccc2cccnc12 | 0.0
Cc1ccc(S(=O)(=O)Nc2cnn(-c3ccccc3)c(=O)c2Cl)cc1 | -6.7
O=C(Nc1cc(S(=O)(=O)N2CCCCC2)ccc1Cl)c1ccccc1NS(=O)(=O)c1ccc(F)cc1 | 525.0*
Cc1ccc(S(=O)(=O)N2CCN(CC(=O)NC3CCCc4ccccc43)CC2)c(C)c1 (stereo not drawn) | 0.0
SMILES | Insulin prom act
CCOC(=O)c1c(NC(=O)CN2C(=O)NC(C)(c3ccccc3)C2=O)sc(C)c1C (stereo not drawn) | 0.0
CCOc1cccc(CNc2ccc(O)cc2)c1OCc1ccc(Cl)cc1Cl | 91.4*
CCCN1C(=O)c2ccc(C(=O)Nc3nccs3)cc2C1=O | 475.0*
OCC1(Cc2ccccc2)CCCN(Cc2cnn(-c3ccccc3)c2)C1 (stereo not drawn) | 5.6
CC(=O)c1cn(CC(=O)Nc2ccc(C)c(C)c2)c2ccccc12 | 533.3*
Cc1ccc(-c2cc(-c3nnc(SCC(=O)NC(C)C(C)C)n3N)c3ccccc3n2)cc1 (stereo not drawn) | 2.3
COc1ccccc1NC(C)C(=O)Nc1ccc(C(C)=O)cc1 (stereo not drawn) | 0.0
CN(C)CCN(C(=O)c1cccc(Cl)c1)c1nc2c(Cl)cccc2s1 | -9.7
COc1ccc(-c2cc(-c3n[nH]c(=S)n3-c3ccccc3Cl)[nH]n2)cc1 | 0.0
COc1cc2c3nnc(-c4ccc(F)cc4)c-3cn(Cc3ccccc3F)c2cc1OC | 800.0*
Cc1ccc(C(=O)N2CCN(C(=O)CN3CCOCC3)C2)cc1 | -3.6
COC(=O)c1cccnc1-n1c(=O)c2cccnc2n(Cc2cccc(C(F)(F)F)c2)c1=O | 106.3
O=C(Nc1ccc2c(c1)C(=O)NC2=O)c1ccc(S(=O)(=O)N2CCCC2)cc1 | 0.0
Cc1cc(C)c(Cc2c(C)nc3c(C(=O)NCc4ccco4)cnn3c2C)c(C)c1 | -2.8
CC(C)(C)NS(=O)(=O)c1cc(C(=O)Nc2sccc2C#N)ccc1Cl | 0.0
Fc1cc(F)cc(NC(=S)Nc2ccccc2N2CCOCC2)c1 | -9.1
C/C(N)=C(/C#N)C(=O)COC(=O)Cc1coc2cc(C)ccc12 | 7.3
Cc1ccc(C(=O)Nc2nc(=O)n(C(=O)c3ccccc3Cl)s2)cc1 | 83.9*
Cc1nc(NC(=O)CC(C)C)sc1-c1csc(Nc2ccc(Cl)cc2)n1 | 2.7
COc1cc2cc(CN(Cc3cccs3)C(=S)Nc3cccc(C)c3)c(=O)[nH]c2cc1OC | 353.8*
COC(=O)CN1C(=S)N(Cc2ccccc2)C(=O)C1CC(=O)Nc1ccc(OC)cc1 (stereo not drawn) | -80.0
CCCCC(=O)Nc1ccc(C(=O)Nc2ccc3c(c2)OCO3)cc1 | 475.0*
CCS(=O)(=O)c1ccc(N=Nc2ccc(O)c3ncccc23)c(OC)c1 | 625.0*
Cc1cccc(C(=O)Nc2nccs2)c1[N+](=O)[O-] | -3.7
COc1ccc(NC(=O)c2ccc(Cl)c(S(=O)(=O)N3CCc4ccccc4C3)c2)cn1 | 0.0
SMILES | Insulin prom act
CCN(CC)S(=O)(=O)c1cccc(C(=O)Nc2sc3c(c2C(N)=O)CCCC3)c1 | -5.4
Cc1ccccc1C(=O)N(Cc1nc2ccccc2c(=O)[nH]1)C1CCCC1 | 5.6
NC(=O)N/N=C/c1cc(Br)ccc1OC(=O)c1ccccc1 | 9.8
CCN(CC)CCn1c(OC)cc(=O)[nH]c1=O | 500.0*
CCn1c(SCc2nc3ccccc3[nH]2)nnc1-c1cccs1 | -5.9
Cc1ccc(S(=O)(=O)NCc2ccco2)cc1C(N)=O | -8.3
Cc1cc(C)cc(-n2nnnc2-c2cn(C)nc2C(F)(F)F)c1 | 132.3*
CCc1cc(OCCCSc2nc(C)cc(=O)[nH]2)ccc1Cl | 8.7
CN(Cc1ccccc1)S(=O)(=O)c1cccc(C(=O)O)c1 | 0.0
O=S(=O)(NC(=S)NC1CCCCC1)c1ccc(Br)cc1 | -9.5
Cc1ccc(C(=O)Nc2ccc3c(c2)OCO3)cc1 | 5.4
Cc1cccc(N2CCN(C(=O)c3ccc(Cl)c(S(=O)(=O)N4CCc5ccccc5C4)c3)CC2)c1C | 0.0
COc1ccc(NC(=O)/C=C/c2ccccc2)c([N+](=O)[O-])c1 | -9.1
COC(CNC(=O)c1cc(-c2ccncc2)nc2ccc(S(=O)(=O)N3CCOCC3)cc12)OC | 0.0
Cn1c(=O)c(-c2ccccc2)nc2ccccc21 | 327.9
Cc1ccc(N(c2ncnc(N)c2[N+](=O)[O-])C2CCCCC2)cc1 | -3.2
COC(=O)c1cn(CC(=O)N2CCCCCC2)c2ccccc12 | 381.1
COc1ccccc1Nc1cc(C(=O)N2CCc3ccccc3C2)c2ccccc2n1 | 8.3
CN(C1CCCCC1)S(=O)(=O)c1ccc(C(=O)N2CCN(c3nc4ccccc4s3)CC2)cc1 | 6.7
O=C1CSc2ccc(C(=O)Nc3cccc(S(=O)(=O)Nc4ccc(Br)cc4)c3)cc2N1 | 0.0
Cn1c(N)c(C(=O)COC(=O)c2ccc3c(c2)OCCO3)c(=O)n(C)c1=O | -9.7
Cc1sc2ncn(Cc3ccccc3F)c(=O)c2c1C | 0.0
CC1CCN(S(=O)(=O)c2ccc(C(=O)Nc3nnc(-c4ccccn4)o3)cc2)CC1 | 136.4
COc1ccc(NC(=O)/C=C/c2ccc(F)cc2)cn1 | 7.1
COC(=O)C(C(=O)NCC1CCCO1)C1CCCCCC1 (stereo not drawn) | -7.7
O=[N+]([O-])c1cc(C(F)(F)F)ccc1N1CCN(S(=O)(=O)c2ccc3ccccc3c2)CC1 | -6.5
